The test system of series [1] is Lymphocyte. The series is described as follows: Cytoprotective activity in human lymphocytes obtained from FRDA patient assessed as viable cells at 0.5 uM after 16 hrs by trypan blue exclusion assay. The series is classed as functional. Particulars: read-out: Activity. A digest of the protocol: (§1)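 Lymphocytes from FRDA or Leigh's syndrome patients, grown in RPMI-1640 with 15% fetal calf serum and 2 mM glutamine, kept in log phase. Test agents at 0.1, 0.5 and 2.5 µM; diethyl maleate (DEM) added to deplete glutathione and induce oxidative stress. Viability expressed relative to untreated cells (100%). Values are mean ± SD/SEM as tabulated.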

Series [2] concerns Lymphocyte. The series is described as follows: Cytoprotective activity in human lymphocytes obtained from Leigh's syndrome patient assessed as viable cells after 16 hrs by trypan blue exclusion assay. The series is classed as functional, cell-based. A digest of the protocol: as §1
Series [3] deals with Lymphocyte. In words: Increase in ATP production in CoQ10-deficient lymphocytes (unknown origin) assessed as cellular ATP level at 10 uM after 48 hrs using luciferin-luciferase reaction by bioluminescence assay relative to control. The series is classed as functional. A digest of the protocol: (§2)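 CoQ10-deficient lymphocyte line GM17932 grown in glucose-free RPMI 1640 with 25 mM galactose, 2 mM glutamine and 10% dialyzed FBS, forcing oxidative phosphorylation. Incubated with compounds at 5, 10 or 25 µM for 48 h. Total intracellular ATP measured by luciferin–luciferase reaction, expressed as % of untreated control.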

The test system of series [4] is Lymphocyte. The series is described as follows: Cytoprotective activity in human lymphocytes obtained from FRDA patient assessed as viable cells after 16 hrs by trypan blue exclusion assay. The class given is functional, cell-based. In a few lines:
as §1

In series [5] the test system is Lymphocyte. The series is described as follows: Cytoprotective activity in human lymphocytes obtained from Leigh's syndrome patient assessed as viable cells at 0.1 uM after 16 hrs by trypan blue exclusion assay. Particulars: read-out: Activity. The series is classed as functional. In a few lines: as §1
For series [6], the system named is Lymphocyte. The series is described as follows: Increase in ATP production in CoQ10-deficient lymphocytes (unknown origin) assessed as cellular ATP level at 25 uM after 48 hrs using luciferin-luciferase reaction by bioluminescence assay relative to control. The class given is functional. In a few lines:
as §2

In series [7] the test system is Lymphocyte. In words: Inhibition of lipid peroxidation in diethyl maleate-treated human lymphocytes obtained from FRDA patient at 100 to 250 nM after 16 hrs using C11-BODIPY581/591 by FACS analysis. The series is classed as functional, cell-based. A digest of the protocol:
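FRDA lymphocytes depleted of glutathione with DEM, probed with C11-BODIPY581/591. Green (oxidized) fluorescence read by flow cytometry at 490/510 nm. Median mean fluorescence taken relative to untreated control and converted to % lipid peroxidation scavenging; mean ± SEM, n = 3.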

The test system of series [8] is Lymphocyte. The series is described as follows: Cytoprotective activity in human lymphocytes obtained from Leigh's syndrome patient assessed as viable cells at 0.5 uM after 16 hrs by trypan blue exclusion assay. The class given is functional. Particulars: read-out: Activity. A digest of the protocol: as §1
Series [9] deals with Lymphocyte. In words: Inhibition of oxidative stress-induced mitochondrial membrane depolarization in diethyl maleate-treated human lymphocytes obtained from FRDA patient assessed as cells with intact mitochondrial membrane potential at 100 nM pretreated for 16 hrs using TMRM by FACS analysis (reference value: 95%). The class given is functional. The arrangement: scale not given: the % may be the effect or the level left. For orientation: A flow cytometer gives signals particle by particle.

Series [10] concerns Lymphocyte. The series is described as follows: Inhibition of oxidative stress-induced mitochondrial membrane depolarization in diethyl maleate-treated human lymphocytes obtained from FRDA patient assessed as cells with intact mitochondrial membrane potential pretreated for 16 hrs using TMRM by FACS analysis. The class given is functional, cell-based.
Series [11] can be described thus: Metabolic stability in bovine liver microsomes at 25 uM after 30 mins by reverse phase HPLC analysis. The class given is ADME, Bos taurus. Particulars: cattle, read-out: Stability. In a few lines:
(§3)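 Compounds incubated 30 min with activated bovine liver microsomes. Remaining parent compound quantified by reversed-phase HPLC and expressed as % recovered; mean ± SD.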
In general terms: Microsomes from liver hold many membrane-bound enzymes, among them those of drug oxidation.

Series [12] relates to Lymphocyte. The series is described as follows: Cytoprotective activity in human lymphocytes obtained from FRDA patient assessed as viable cells at 0.1 uM after 16 hrs by trypan blue exclusion assay. Particulars: read-out: Activity. The series is classed as functional. A digest of the protocol: as §1
For series [13], the system named is Lymphocyte. In words: Inhibition of oxidative stress-induced mitochondrial membrane depolarization in diethyl maleate-treated human lymphocytes obtained from FRDA patient assessed as cells with intact mitochondrial membrane potential at 500 nM pretreated for 16 hrs using TMRM by FACS analysis (reference value: 95%). The arrangement: scale not given: the % may be the effect or the level left. The series is classed as functional.

In series [14] the test system is Lymphocyte. In words: Cytoprotective activity in human lymphocytes obtained from FRDA patient assessed as viable cells at 2.5 uM after 16 hrs by trypan blue exclusion assay. The series is classed as functional. As to conditions: read-out: Activity. A digest of the protocol:
as §1

The species entered for series [15] is Bos taurus. The series is described as follows: Inhibition of bovine heart mitochondrial NADH oxidase complex I/III/IV assessed as remaining activity at 10 uM by spectrophotometry relative to untreated control.
The test system of series [16] is Lymphocyte. In words: Increase in ATP production in CoQ10-deficient lymphocytes (unknown origin) assessed as cellular ATP level at 5 uM after 48 hrs using luciferin-luciferase reaction by bioluminescence assay relative to control. The class given is functional. In a few lines: as §2
Series [17] is described as follows: Drug metabolism in bovine liver microsomes at 25 uM after 30 mins by reverse phase HPLC analysis. The class given is ADME, Bos taurus. Particulars: cattle, read-out: Drug metabolism. In a few lines: as §3
For series [18], the system named is Lymphocyte. In words: Inhibition of oxidative stress-induced mitochondrial membrane depolarization in diethyl maleate-treated human lymphocytes obtained from FRDA patient assessed as cells with intact mitochondrial membrane potential at 250 nM pretreated for 16 hrs using TMRM by FACS analysis (reference value: 95%). The arrangement: scale not given: the % may be the effect or the level left. The series is classed as functional.

The species named for series [19] is Bos taurus. The series is described as follows: Inhibition of bovine heart mitochondrial NADH oxidase complex I/III/IV assessed as remaining activity by spectrophotometry relative to untreated control.
For series [20], the species on record is Bos taurus. The series is described as follows: Inhibition of bovine heart mitochondrial NADH oxidase complex I/III/IV assessed as remaining activity at 5 uM by spectrophotometry relative to untreated control.
Series [21] deals with Lymphocyte. The series is described as follows: Inhibition of ROS generation in diethyl maleate-treated human lymphocytes obtained from FRDA patient compound pretreated at 100 to 500 nM for 16 hrs using DCFH-DA by FACS analysis. The class given is functional, cell-based. A digest of the protocol: (§4)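 FRDA lymphocytes pretreated with compounds at 100, 250 and 500 nM for 16 h, then given DEM for 80 min to raise ROS. Stained with DCFH-DA for 15 min, then DCF fluorescence read by flow cytometry. Reported as % ROS scavenging; mean ± SEM of three experiments run in duplicate.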

For series [22], the species on record is Bos taurus. The series is described as follows: Inhibition of bovine heart mitochondrial NADH oxidase complex I/III/IV assessed as remaining activity at 1 uM by spectrophotometry relative to untreated control.
Series [23] concerns Lymphocyte. The series is described as follows: Cytoprotective activity in human lymphocytes obtained from Leigh's syndrome patient assessed as viable cells at 2.5 uM after 16 hrs by trypan blue exclusion assay. The class given is functional. Particulars: read-out: Activity. In a few lines:
as §1

In series [24] the test system is Lymphocyte. The series is described as follows: Inhibition of ROS generation in diethyl maleate-treated human lymphocytes obtained from FRDA patient compound pretreated for 16 hrs using DCFH-DA by FACS analysis. The series is classed as functional, cell-based. In a few lines:
as §4

Calls of active or inactive are those of the source. No cut-off for these calls is given here.

Take `CCCCCCCCCCc1nc(N(C)C)c(C)c(C)c1O`: the viability at 0.5 µM came to 74% in the series with Lymphocyte [1] and 77% with Lymphocyte [8]. The Activity result is “Dose-dependent effect” in the series with Lymphocyte [2]; 52% in the series with Lymphocyte [3]; “Dose-dependent effect” with Lymphocyte [4]; 13% in the series on Lymphocyte [6]; 65% in the series on Lymphocyte [9]; 90% in the series on Lymphocyte [13]. Moreover, the Activity was found to be 13% in the series filed under Bos taurus [15]; 89% in the series with Lymphocyte [16]; 82% with Lymphocyte [18]; 28% in the series listed under Bos taurus [20]; 35% in the series filed under Bos taurus [22]. Moreover, the results for the viability at 0.1 µM with Lymphocyte [5] and with Lymphocyte [12] were 6% and 36%, respectively. Further, the inhibition entry with Lymphocyte [7] and with Lymphocyte [21] was “Active” throughout. Also, the inhibition result in the series with Lymphocyte [10] and in the series listed under Bos taurus [19] was “Dose-dependent effect” throughout. Moreover, the remaining at 0.5 h, 25 µM in series [11] worked out at 70%. The viability at 2.5 µM in the series on Lymphocyte [14] was 87%; in the series with Lymphocyte [23] it was 79%. Moreover, the metabolised at 0.5 h, 25 µM in series [17] amounted to 25%.
For the compound `CCCCCCCCCCCCCCCCc1nc(N(C)C)c(C)c(C)c1O`, the viability at 0.5 µM in the series with Lymphocyte [1] was found to be 91%; in the series with Lymphocyte [8], 78%. Further, the Activity result in the series on Lymphocyte [2] was “Dose-dependent effect”; with Lymphocyte [3], 79%; in the series on Lymphocyte [4] it was “Dose-dependent effect”; in the series on Lymphocyte [6] it was 41%; with Lymphocyte [9], 67%; in the series with Lymphocyte [13] it was 92%. The Activity in the series filed under Bos taurus [15] is 92%; in the series on Lymphocyte [16] it was 100%; in the series on Lymphocyte [18] it was 84%; in the series filed under Bos taurus [20], 95%; in the series filed under Bos taurus [22], 98%. Besides, the figures for the viability at 0.1 µM in the series on Lymphocyte [5] and with Lymphocyte [12] were 29% and 80%, respectively. Moreover, the inhibition entry in the series with Lymphocyte [7] and in the series on Lymphocyte [21] was “Active” in each case. In addition, the inhibition entry in the series with Lymphocyte [10], in the series listed under Bos taurus [19] and with Lymphocyte [24] was “Dose-dependent effect” throughout. The remaining at 0.5 h, 25 µM in series [11] came to 70%. In addition, the viability at 2.5 µM in the series with Lymphocyte [14] was determined as 92%; with Lymphocyte [23], 83%. Further, in series [17], the metabolised at 0.5 h, 25 µM worked out at 20%.
Turning to `CCCCCCCCCCCCCCCCc1c(C)c(N(C)C)nc(C)c1O`, the viability at 0.5 µM is 75% in the series on Lymphocyte [1] and 56% in the series on Lymphocyte [8]. In addition, the Activity entry is “Dose-dependent effect” in the series on Lymphocyte [2]; 80% in the series with Lymphocyte [3]; “Dose-dependent effect” with Lymphocyte [4]; 37% in the series on Lymphocyte [6]; 62% in the series with Lymphocyte [9]; 91% in the series on Lymphocyte [13]. Also, the Activity in the series filed under Bos taurus [15] was determined as 86%; in the series with Lymphocyte [16], 96%; in the series with Lymphocyte [18] it was 83%; in the series listed under Bos taurus [20], 93%; in the series listed under Bos taurus [22] it was 95%. For the same compound, the viability at 0.1 µM in the series on Lymphocyte [5] came to 11%; with Lymphocyte [12], 52%. Also, the inhibition entry in the series on Lymphocyte [7] and in the series with Lymphocyte [21] was “Active” each time. The inhibition entry with Lymphocyte [10], in the series filed under Bos taurus [19] and in the series on Lymphocyte [24] was “Dose-dependent effect” each time. Moreover, the remaining at 0.5 h, 25 µM in series [11] is 70%. The results for the viability at 2.5 µM with Lymphocyte [14] and in the series on Lymphocyte [23] were 84% and 85%, respectively. Besides, in series [17], the metabolised at 0.5 h, 25 µM amounted to 20%.

For the origin of these results see ChEMBL document CHEMBL3352113, “Cytoprotective pyridinol antioxidants as potential therapeutic agents for neurodegenerative and mitochondrial diseases” (Bioorg Med Chem, 2014).
